Bioassay records as filed in PubChem.
A selection: hits, their analogues and other compounds. The true share with any hit is near 3.6%.
HSF1 inh: HSF1 inhibition; NIH3T3-HGL HSE-luciferase, MG132-induced, luminescence 8 h; active compounds read low; activity change, negative = inhibition, % at 7.5 µM (by protocol); 300,000 tested, 0.77% active;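 active = more than half of replicate wells show activity change below -50%, luminescence cut by over half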;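 note: luciferase reports HSF-1 transcriptional activity via heat shock element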
Hsp70 activator: transcriptional activators of Hsp70; 200,000 tested, 0.04% active; HeLa Hsp70 promoter luciferase reporter, luminescence; scaled: vehicle 0, proteasome-inhibitor control 100%; activation, % at 10 µM;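 active = activation above the mean across all tested compounds plus 3 SD, cutoff set per campaign, cut at about 5.5% in these data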
PolyA inh: inhibitors of polyadenylation in S. cerevisiae. 300,000 tested, 0.02% active. S. cerevisiae SKY197-pL101 polyadenylation reporter, beta-gal luminescence; efflux-impaired pdr1/pdr3 knockout yeast; score 100 = 6 SD above DMSO. AID 1875. activity score, % at 12 µM;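 active = lowest replicate activity score at least 50, where 100 means six control SD above control mean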;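 note: yeast exposed to compound for 9 h at 30 °C; higher score means more reporter readthrough which indicates perturbed polyadenylation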
STAT3 activator: STAT3 signaling activation. U3A cells, IL-6 STAT3-luciferase reporter, luminescence; 100% = signal with IL-6 EC80 alone. activation (% of control), % at 5.6 µM. 190,000 tested, 0.91% active. AID 871;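 active = activation above the screen-wide mean of compound activation plus 3 SD, cut at about 130% in these data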
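Assay system – human STAT1-deficient U3A cells with stable STAT3-luciferase reporter · Also added – IL-6 (33 ng/mL) · Schedule – compound 1 h, then IL-6 6 h at 37 °C · Technique – reporter luminescence signal · Evaluation – % activation versus median of IL-6-stimulated wells · Benchmarks – IL-6-only wells as 100% reference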
AHR activator: activates the human aryl hydrocarbon receptor; P35869; AHR-responsive luciferase reporter cells, luminescence; activation, % at 5 µM; 320,000 tested, 2.5% active; in the data active = activation above about 47%
Target sequence (P35869 whole entry, looked up): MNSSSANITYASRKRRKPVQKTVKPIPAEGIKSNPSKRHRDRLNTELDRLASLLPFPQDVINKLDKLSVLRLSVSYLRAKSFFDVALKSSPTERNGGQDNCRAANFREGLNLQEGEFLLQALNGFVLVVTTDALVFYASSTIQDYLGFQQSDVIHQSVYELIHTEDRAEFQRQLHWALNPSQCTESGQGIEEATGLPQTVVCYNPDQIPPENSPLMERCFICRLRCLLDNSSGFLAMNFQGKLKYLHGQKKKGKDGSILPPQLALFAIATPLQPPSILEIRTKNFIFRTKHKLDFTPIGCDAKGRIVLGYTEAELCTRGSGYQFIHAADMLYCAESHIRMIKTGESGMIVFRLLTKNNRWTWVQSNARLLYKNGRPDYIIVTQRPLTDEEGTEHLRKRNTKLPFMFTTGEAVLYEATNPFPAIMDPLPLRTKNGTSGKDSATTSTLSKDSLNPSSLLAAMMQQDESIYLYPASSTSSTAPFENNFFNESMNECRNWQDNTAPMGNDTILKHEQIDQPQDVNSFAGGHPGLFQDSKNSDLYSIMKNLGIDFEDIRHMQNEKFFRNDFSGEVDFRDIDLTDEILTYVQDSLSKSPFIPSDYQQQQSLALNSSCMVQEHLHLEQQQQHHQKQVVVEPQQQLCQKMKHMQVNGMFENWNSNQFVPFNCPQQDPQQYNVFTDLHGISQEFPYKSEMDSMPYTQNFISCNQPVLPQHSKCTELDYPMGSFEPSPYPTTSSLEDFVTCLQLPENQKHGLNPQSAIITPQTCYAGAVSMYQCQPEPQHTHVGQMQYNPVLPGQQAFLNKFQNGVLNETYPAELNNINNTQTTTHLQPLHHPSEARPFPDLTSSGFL
PERK inh: human PERK inhibition, primary cell-based screen; Q9NZJ5; CHO PERK-DD fusion, SEAP luminescence translation reporter; inhibition, % at 5.6 µM; 220,000 tested, 0.17% active; AID 1416;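 active = inhibition above the mean inhibition of all tested compounds plus 3 SD, set separately per screening campaign, cut at about 2.9% in these data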;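 note: PERK kinase domain activated by AP20187 dimerizer at 100 nM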
Numbers stand for hits; n = inactive; x = not tested or not shown.

SMILES | HSF1 inh | Hsp70 activator | PolyA inh | STAT3 activator | AHR activator | PERK inh
O=[N+]([O-])c1cccc(-c2ccc(/C=N/NC(=S)Nc3cccc(F)c3)o2)c1 | n | x | n | x | 49 | n
NC(=O)CCCn1c(C(=O)c2cc(Cl)c(N)c(Cl)c2)c2ccc(C(F)(F)F)cc2[n+]1[O-] | n | x | n | x | 54.6 | x
COc1ccc2ccccc2c1C1NC(=O)c2ccccc2N1 (stereo unspecified) | n | x | x | x | x | x
O=C(CCCCCCN1C(=O)c2ccccc2C1=O)N1CCC(c2ccccc2)C1 (stereo unspecified) | -64 | n | n | n | n | n
CCOc1nc(C)ccc1-c1noc(-c2ccccc2OC)n1 | n | n | n | n | 49.8 | n
O=C(O)CN1C(=O)/C(=C\c2cc(Br)ccc2OCc2ccc(Cl)cc2Cl)SC1=S | n | x | n | x | 64 | x
COc1cc(-c2nc3ccc(C)cn3c2NCc2ccccc2)ccc1SC1CCCCC1 | n | x | n | x | n | x
C/C(=C\c1ccc(C)o1)C(=O)c1c(C)cc(C)[nH]c1=O | n | n | n | n | n | n
O=C(O)CN1C(=O)/C(=C\c2ccccc2OCc2ccc(Cl)cc2)SC1=S | n | x | n | x | 59 | x
Cc1sc(NC(=S)Nc2ccc(F)cc2)c(C(N)=O)c1C | n | n | n | n | 81 | n
COC(=O)c1sc(S(=O)(=O)Nc2ccc(C)cc2)c(C(=O)OC)c1C | n | n | n | n | n | n
CC1(C)Cc2c(sc3nc(C4CC4)n(N)c(=O)c23)CO1 | -60 | x | n | x | n | n
O=C1C=C(c2ccc3ncccc3c2)C[C@@H](c2ccc3c(c2)OCO3)C1 | x | x | x | x | n | x
COc1cccc(C(=O)OCC(=O)N2CCc3ccccc3C2)c1 | x | x | x | x | n | x
Cc1[nH]c2ccccc2c1/C=N/NC(=O)c1ccc(N)cc1 | n | x | n | x | n | x
CNC(=S)N(CCc1c(C)[nH]c2ccc(OC)cc12)Cc1ccco1 | n | x | n | x | n | x
c1ccc(-c2ccc(-c3nc(-c4ccccn4)no3)cc2)cc1 | -88 | n | n | n | n | n
COc1cccc(C(=O)Oc2ccc(N3C(=O)CCC3=O)c(C)c2)c1 | n | n | n | n | n | n
O=C(N/N=C/c1cccc([N+](=O)[O-])c1)c1cc(-c2ccc3c4c(cccc24)CC3)n[nH]1 | n | n | n | n | 51 | n
COc1ccc(/C=C/C(=O)c2ccncc2)c2ccccc12 | n | n | n | n | 52.7 | n
O=C1CC(c2cccs2)Cc2nc(NC(=O)C3CC3)ncc21 (stereo unspecified) | n | x | n | x | n | n
Cc1ccc(C(=O)Nc2cccc(C(=O)N/N=C/c3ccc(O)cc3)c2)cc1 | n | x | n | x | 56.0 | x
CCCCNC(=O)CNC(=S)N(Cc1ccccc1)Cc1cccs1 | -71.3 | n | n | n | n | n
Cc1nn(CC(=O)Nc2ccc(Cl)c(S(=O)(=O)N(C)C)c2)c(C)c1[N+](=O)[O-] | n | n | n | n | n | n
COc1ccc(C(=O)C2CCCN(Cc3ccc(NC(C)=O)cc3)C2)cc1OC (stereo unspecified) | -72 | x | n | x | n | x
SMILES | HSF1 inh | Hsp70 activator | PolyA inh | STAT3 activator | AHR activator | PERK inh
Cc1cccc(C(=O)Nc2sc(C)c(-c3ccccc3)c2C#N)c1 | n | n | n | n | 50.0 | n
COc1ccc(-c2csc(NC(=O)CSc3nnnn3C)n2)cc1OC | n | x | n | x | n | x
CCc1cccc(NC(=O)COC(=O)/C=C/c2cccs2)c1 | -51.5 | x | n | x | n | x
CCOc1cc(/C=N/NC(=O)C2CCCC2)ccc1OC(C)C | n | x | n | x | n | x
CN(C1CCCCC1)C(CNS(=O)(=O)c1ccccc1)c1ccccc1 (stereo unspecified) | n | x | n | x | n | x
COc1ccc(C2NC(=O)c3ccccc3N2)cc1OC (stereo unspecified) | n | n | n | n | 48 | n
COc1cccc(N2CCN(C(=O)C3CCN(S(=O)(=O)c4cccs4)CC3)CC2)c1 | n | n | n | n | n | n
FC(F)(F)c1cc(-c2cccs2)nc(-n2cc(Br)cn2)n1 | n | n | n | n | 49.9 | n
Nc1nc(-c2ccccc2)c(N=Nc2ccccc2Cl)s1 | n | n | n | n | n | n
CCOc1ccc(S(=O)(=O)N(C)c2ccc(OCC(=O)NCCc3ccc(OC)cc3)cc2)cc1 | -53.2 | x | n | x | n | n
O=C(Nc1nc2c(ccc3ccccc32)s1)c1cc([N+](=O)[O-])ccc1N1CCOCC1 | n | n | n | 133.3 | n | n
CCOC(=O)c1sc(=NC(=O)c2ccc(Cl)s2)n(C)c1C | n | n | n | 136.8 | n | n
Cc1c(Br)cnn1C(C)C(=O)N1CCN(c2ccc(F)cc2)CC1 (stereo unspecified) | x | x | x | x | n | x
Cc1ccnc(NC(=O)c2cccc(S(=O)(=O)Nc3ccc(C)cc3C)c2)c1 | x | x | x | x | 60.5 | x
CCOc1ccccc1Nc1nnc(SCC(=O)N(C)C2CCS(=O)(=O)C2)s1 (stereo unspecified) | x | x | x | x | n | x
O=C(Nc1nc2cc3c(cc2s1)OCO3)C1CCCCC1 | n | x | n | x | n | x
O=C(Nc1cccc([N+](=O)[O-])c1)c1ccn[nH]1 | n | n | n | n | n | n
Cc1nc(NC(=O)c2ccc(F)cc2)nc2cc3c(cc12)OCO3 | n | n | n | n | 65 | n
COc1ccc(C(=O)Nc2ccc3[nH]ncc3c2)cc1OC | n | x | n | x | 48 | x
CCOC(=O)CN(C(=O)c1ccccc1[N+](=O)[O-])C(C)(C)C | n | x | n | x | n | n
Cc1ccccc1S(=O)(=O)N1[C@@H](c2ccc(F)cc2)C(C(=O)O)=CC[C@H]1c1ccc(Cl)cc1 | x | x | x | x | n | x
Cc1sc(NC(=S)NC(=O)C2CCCCC2)c(C(N)=O)c1C | n | n | n | n | 56 | n
CC(=O)c1c(COC(=O)c2ccc(Cl)cc2)nc2ccccc2[n+]1[O-] | n | x | 90 | x | n | n
CCCC1(CCC)NC(=O)N(CC(=O)c2cc(C)n(-c3ccc4c(c3)OCO4)c2C)C1=O | n | n | n | n | n | n
COc1ccccc1C1CC(c2ccc(Br)cc2)=NN1C(=O)c1cccnc1 (stereo unspecified) | n | n | n | n | 63.0 | n
SMILES | HSF1 inh | Hsp70 activator | PolyA inh | STAT3 activator | AHR activator | PERK inh
Cc1ccc(C)c(NC(=O)COC(=O)c2nc(Cl)ccc2Cl)c1 | x | x | x | x | n | x
O=C(Nc1ccccc1C(=O)NCc1ccccc1)C1=CSCCO1 | n | x | n | x | n | x
COc1ccc(CCC(=O)Nc2ccc(Cl)c(S(=O)(=O)N3CCCC3)c2)cc1 | n | x | n | x | n | n
Cc1sc(NC(=O)C2=COCCO2)nc1-c1ccc(Cl)cc1 | n | x | n | x | 65 | x
Oc1ccccc1NCC(O)Cn1ccc2ccccc21 (stereo unspecified) | n | n | n | 134.5 | n | n
C/C(N)=C(/C#N)C(=O)COC(=O)c1ccc(OCC2CCCO2)cc1 (stereo unspecified) | n | x | n | x | n | x
Cc1cccc(C2(c3cccc(C)c3)CC2C(=O)Nc2ccc([N+](=O)[O-])cc2O)c1 (stereo unspecified) | n | n | n | n | 77.3 | n
Cn1c(Cc2nc3ccccc3n2C)nc2ccccc21 | n | x | n | x | n | x
